Measured values: ChEMBL document CHEMBL1131013, “Synthesis and evaluation of analogues of the partial agonist 6-(propyloxy)-4-(methoxymethyl)-beta-carboline-3-carboxylic acid ethyl ester (6-PBC) and the full agonist 6-(benzyloxy)-4-(methoxymethyl)-beta-carboline-3-carboxylic acid ethyl ester (Zk 93423) at wild type and recombinant GABAA receptors” (J Med Chem, 1998)

Key:
[1] = molecular target: T1, GABA-A receptor; alpha-3/beta-3/gamma-2 (Homo sapiens, UniProt P18507+P28472+P34903); assay: Binding affinity measured using LtK- cell membranes expressing GABA alpha-3-beta-3-gamma-2 receptor
T1 sequence (P18507 whole entry): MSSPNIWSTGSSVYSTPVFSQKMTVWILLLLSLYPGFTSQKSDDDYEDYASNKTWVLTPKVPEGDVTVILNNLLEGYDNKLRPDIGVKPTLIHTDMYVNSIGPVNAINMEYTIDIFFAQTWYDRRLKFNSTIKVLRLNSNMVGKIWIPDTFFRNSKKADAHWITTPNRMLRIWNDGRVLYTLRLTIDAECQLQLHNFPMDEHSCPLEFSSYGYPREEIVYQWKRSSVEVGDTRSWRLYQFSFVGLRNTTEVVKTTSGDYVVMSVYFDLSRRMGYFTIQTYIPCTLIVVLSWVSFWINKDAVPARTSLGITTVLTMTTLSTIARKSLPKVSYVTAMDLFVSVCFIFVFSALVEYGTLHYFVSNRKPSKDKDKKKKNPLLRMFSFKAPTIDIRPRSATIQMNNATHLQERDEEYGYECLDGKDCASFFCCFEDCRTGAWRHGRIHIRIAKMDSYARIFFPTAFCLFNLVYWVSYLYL
T1 sequence (P28472 whole entry): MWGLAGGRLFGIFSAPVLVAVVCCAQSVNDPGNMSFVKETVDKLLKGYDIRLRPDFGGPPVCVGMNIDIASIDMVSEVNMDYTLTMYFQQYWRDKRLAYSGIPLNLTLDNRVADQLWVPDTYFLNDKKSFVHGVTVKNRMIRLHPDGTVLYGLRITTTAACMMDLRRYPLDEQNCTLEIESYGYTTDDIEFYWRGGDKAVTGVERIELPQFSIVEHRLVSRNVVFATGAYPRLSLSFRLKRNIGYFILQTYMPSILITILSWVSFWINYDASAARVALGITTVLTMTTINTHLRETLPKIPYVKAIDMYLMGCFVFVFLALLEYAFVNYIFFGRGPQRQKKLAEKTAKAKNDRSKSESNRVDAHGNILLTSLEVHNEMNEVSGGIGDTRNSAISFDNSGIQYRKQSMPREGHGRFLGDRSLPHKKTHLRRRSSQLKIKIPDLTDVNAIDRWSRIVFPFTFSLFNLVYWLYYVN
T1 sequence (P34903 whole entry): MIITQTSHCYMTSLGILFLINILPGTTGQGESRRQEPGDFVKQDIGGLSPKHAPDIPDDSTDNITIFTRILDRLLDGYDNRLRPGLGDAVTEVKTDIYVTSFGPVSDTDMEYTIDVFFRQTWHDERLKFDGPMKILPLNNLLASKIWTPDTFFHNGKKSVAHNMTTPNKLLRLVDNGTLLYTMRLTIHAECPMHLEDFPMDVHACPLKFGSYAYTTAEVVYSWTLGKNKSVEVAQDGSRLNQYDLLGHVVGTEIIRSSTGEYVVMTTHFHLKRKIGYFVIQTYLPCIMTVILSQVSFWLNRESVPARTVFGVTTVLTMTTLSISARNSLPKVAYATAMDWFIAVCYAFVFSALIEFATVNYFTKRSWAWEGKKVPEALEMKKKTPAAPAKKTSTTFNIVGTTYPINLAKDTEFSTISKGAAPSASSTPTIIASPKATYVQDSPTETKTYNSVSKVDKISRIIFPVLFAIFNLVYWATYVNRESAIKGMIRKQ

[2] = molecular target: T2, GABA-A receptor; alpha-5/beta-3/gamma-2 (Homo sapiens, UniProt P18507+P28472+P31644); assay: Binding affinity measured using LtK- cell membranes expressing Gamma-aminobutyric acid A receptor alpha-5-beta-3-gamma-2
T2 sequence (P18507 whole entry): T1 sequence (P18507 whole entry)
T2 sequence (P28472 whole entry): T1 sequence (P28472 whole entry)
T2 sequence (P31644 whole entry): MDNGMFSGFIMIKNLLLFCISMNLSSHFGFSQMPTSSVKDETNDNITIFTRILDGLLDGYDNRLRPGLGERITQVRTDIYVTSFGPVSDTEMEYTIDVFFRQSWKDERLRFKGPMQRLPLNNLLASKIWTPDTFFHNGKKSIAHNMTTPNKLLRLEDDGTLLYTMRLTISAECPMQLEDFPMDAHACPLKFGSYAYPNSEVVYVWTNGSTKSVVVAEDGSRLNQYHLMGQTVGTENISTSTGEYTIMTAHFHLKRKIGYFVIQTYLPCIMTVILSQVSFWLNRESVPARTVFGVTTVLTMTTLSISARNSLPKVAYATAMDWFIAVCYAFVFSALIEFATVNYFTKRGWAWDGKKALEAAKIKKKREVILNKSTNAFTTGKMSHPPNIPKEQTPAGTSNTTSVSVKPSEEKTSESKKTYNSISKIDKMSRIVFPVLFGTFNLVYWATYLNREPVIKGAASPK

[3] = molecular target: T3, GABA-A receptor; alpha-1/beta-3/gamma-2 (Homo sapiens, UniProt P14867+P18507+P28472); assay: Binding affinity measured using LtK- cell membranes expressing GABA alpha-1-beta-3-gamma-2 receptor
T3 sequence (P14867 whole entry): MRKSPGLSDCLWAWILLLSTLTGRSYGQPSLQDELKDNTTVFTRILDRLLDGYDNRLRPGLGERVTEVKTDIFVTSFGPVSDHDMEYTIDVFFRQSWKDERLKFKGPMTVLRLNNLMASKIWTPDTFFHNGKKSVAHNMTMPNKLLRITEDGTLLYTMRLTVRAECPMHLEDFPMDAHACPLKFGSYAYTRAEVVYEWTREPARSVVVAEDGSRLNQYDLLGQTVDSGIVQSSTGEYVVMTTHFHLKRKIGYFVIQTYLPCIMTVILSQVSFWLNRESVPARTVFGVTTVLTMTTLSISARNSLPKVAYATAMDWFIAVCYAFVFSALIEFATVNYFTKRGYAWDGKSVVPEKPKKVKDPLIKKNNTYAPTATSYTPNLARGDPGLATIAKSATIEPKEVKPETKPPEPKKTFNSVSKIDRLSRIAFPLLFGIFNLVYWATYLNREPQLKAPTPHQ
T3 sequence (P18507 whole entry): T1 sequence (P18507 whole entry)
T3 sequence (P28472 whole entry): T1 sequence (P28472 whole entry)

[4] = molecular target: T4, GABA-A receptor; alpha-2/beta-3/gamma-2 (Homo sapiens, UniProt P18507+P28472+P47869); assay: Binding affinity measured using LtK- cell membranes expressing GABA alpha-2-beta-3-gamma-2 receptor
T4 sequence (P18507 whole entry): T1 sequence (P18507 whole entry)
T4 sequence (P28472 whole entry): T1 sequence (P28472 whole entry)
T4 sequence (P47869 whole entry): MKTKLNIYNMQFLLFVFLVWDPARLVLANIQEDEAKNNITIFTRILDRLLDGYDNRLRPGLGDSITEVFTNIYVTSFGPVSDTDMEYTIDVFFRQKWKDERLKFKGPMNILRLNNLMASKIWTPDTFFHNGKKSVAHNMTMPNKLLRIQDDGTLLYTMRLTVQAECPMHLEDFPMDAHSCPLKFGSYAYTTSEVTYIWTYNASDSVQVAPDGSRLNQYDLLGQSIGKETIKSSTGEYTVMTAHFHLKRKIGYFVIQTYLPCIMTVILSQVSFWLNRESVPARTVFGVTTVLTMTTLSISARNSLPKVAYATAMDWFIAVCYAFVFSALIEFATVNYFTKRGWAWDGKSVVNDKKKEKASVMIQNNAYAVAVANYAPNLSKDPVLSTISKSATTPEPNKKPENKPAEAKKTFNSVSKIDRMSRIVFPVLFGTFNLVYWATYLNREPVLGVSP

[5] = molecular target: GABA-A receptor; alpha-6/beta-3/gamma-2 (Homo sapiens, UniProt P18507+P28472+Q16445); assay: Binding affinity measured using LtK- cell membranes expressing Gamma-aminobutyric acid A receptor alpha-6-beta-3-gamma-2
Sequence of GABA-A receptor; alpha-6/beta-3/gamma-2 (Q16445 whole entry, one chain of several): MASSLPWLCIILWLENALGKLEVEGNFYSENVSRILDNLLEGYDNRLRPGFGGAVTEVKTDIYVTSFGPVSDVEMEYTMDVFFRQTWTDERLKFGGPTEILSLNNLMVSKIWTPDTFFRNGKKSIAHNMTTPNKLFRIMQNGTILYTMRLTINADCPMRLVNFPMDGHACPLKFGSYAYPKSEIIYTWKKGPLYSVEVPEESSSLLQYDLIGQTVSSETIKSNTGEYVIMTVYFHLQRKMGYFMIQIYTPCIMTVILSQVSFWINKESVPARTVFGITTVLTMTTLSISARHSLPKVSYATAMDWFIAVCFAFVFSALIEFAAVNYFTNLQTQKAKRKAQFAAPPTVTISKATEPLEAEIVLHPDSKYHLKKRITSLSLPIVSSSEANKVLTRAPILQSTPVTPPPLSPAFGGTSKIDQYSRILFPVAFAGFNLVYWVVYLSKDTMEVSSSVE
How it was run: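 Ltk- cells expressing human α6β3γ2, scraped into PBS and resuspended in 10 mM KH2PO4/100 mM KCl pH 7.4. 1 h at 4 °C to equilibrium, filtration, scintillation counting.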

[6] = molecular target: GABA-A receptor; anion channel; assay: Displacement of [3H]flunitrazepam from GABA-A Benzodiazepine receptor of rat brain cortical membranes; format: cell membranes, Membrane
How it was run: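 Rat cerebral cortex homogenized in 50 mM Tris-citrate, pH 7.4, and washed by centrifugation (20000g). […] Nonspecific binding with 10 μM Ro15-1788. Ended by vacuum filtration. IC50 estimated from at least six inhibitor concentrations; mean ± SEM of at least three determinations.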

| Compound | Ki [1] [nM] | Ki [2] [nM] | Ki [3] [nM] | Ki [4] [nM] | Ki [5] [nM] | IC50 [6] [nM] |
| --- | --- | --- | --- | --- | --- | --- |
| Cc1nnc2ccc(-c3cccc(C(F)(F)F)c3)nn12 [CI-218872] | 1160 | 561 | 57 | 1960 | > 10000 | – |
| CCOC(=O)c1cc2c(cn1)[nH]c1ccccc12 | – | – | 1.2 | – | – | – |
| COCc1c(/N=C(/S)OC)[nH]cc2nc3ccc(OCc4ccccc4)cc3c1-2 | – | – | – | – | – | 176 |
| CCOC(=O)c1cc2c3cc(OCc4ccccc4)ccc3n(C)c2cn1 | – | – | – | – | – | > 5000 |
| COCc1c(C(=O)OC(C)C)ncc2[nH]c3ccc(OCc4ccccc4)cc3c12 [ABECARNIL] | 7.5 | 6 | 12.4 | 15.3 | > 10000 | – |
| CCOC(=O)c1ncc2[nH]c3ccccc3c2c1COC | 4.8 | 10.4 | 0.6 | 2.8 | 1150 | – |
| Cc1ccc(-c2nc3ccc(C)cn3c2CC(=O)N(C)C)cc1 [ZOLPIDEM] | – | > 10000 | – | – | > 10000 | – |
| CCCOc1[nH]cc2nc3ccc(OCc4ccccc4)cc3c-2c1COC | – | – | – | – | – | 63.8 |
| CCOC(=O)c1ncc2[nH]c3ccc(OCc4ccccc4)cc3c2c1COC | 6 | 4.5 | 4.1 | 4.2 | > 1000 | – |
| CCOC(=O)c1ncc2c(c1CC)c1cc(OCc3ccccc3)ccc1n2C | – | – | – | – | – | > 5000 |
| c1ccc(COc2cc3c4ccccc4nc-3c[nH]2)cc1 | > 3000 | > 10000 | 830 | > 3000 | > 10000 | – |
| CC(C)Oc1cc2c(cn1)[nH]c1ccccc12 | > 3000 | > 10000 | 283 | > 3000 | > 10000 | – |
| CC(C)(C)OC(=O)c1cc2c3ccccc3nc-2c[nH]1 | 18.9 | 111 | 0.72 | 15 | > 5000 | – |
| CCCCOc1cc2c(cn1)[nH]c1ccccc12 | 245 | 1000 | 36.9 | 194 | > 1000 | – |
| CCOC(=O)c1[nH]cc2nc3cc(OC)c(OC)cc3c-2c1CC | 4 | 3.3 | 6.2 | 18.7 | 74.9 | – |
| CCCOc1ccc2[nH]c3cnc(C(=O)OC(C)C)c(COC)c3c2c1 | – | – | – | – | – | 30.8 |
| CCC(C)Oc1cc2c3ccccc3nc-2c[nH]1 (stereo not drawn) | 869 | > 10000 | 245 | 818 | > 10000 | – |
